SMILES strings stand for the structures. Calls of active or inactive are those of the source. The calls are words filed in the database; no cut-off is given here.

The target in experiment [1] is T1, GABA-A receptor; alpha-5/beta-3/gamma-2 (Homo sapiens) (UniProt P18507+P28472+P31644). The experiment is described as follows: Percent change in electrophysiological response in Xenopus oocytes expressing Alpha-5-beta-3-gamma-2 GABA-A receptor. The experiment is classed as functional, cell-based. Particulars: Oocyte. In a few lines:
(§1)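 Two-electrode voltage clamp on Xenopus oocytes injected with human GABA-A subunit cDNAs, 24-72 h expression, perfused with modified Barth's medium at pH 7.5, clamped between -40 and -70 mV. The GABA EC20 was titrated against a 3 mM GABA maximum. […] Result is % change of control current, mean ± SE of ≥4 oocytes.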

Experiment [2] deals with T2, GABA-A receptor; alpha-3/beta-3/gamma-2 (Homo sapiens) (UniProt P18507+P28472+P34903). The experiment is described as follows: Percent maximum change in electrophysiological response in Xenopus oocytes expressing alpha-3-beta-3-gamma-2 GABA-A receptor. The experiment is classed as functional, cell-based. The conditions noted are these: Oocyte. In outline:
as §1

The target in experiment [3] is T3, GABA-A receptor; alpha-2/beta-3/gamma-2 (Homo sapiens) (UniProt P18507+P28472+P47869). The experiment is described as follows: Percent maximum change in electrophysiological response in Xenopus oocytes expressing alpha-2-beta-3-gamma-2 GABA-A receptor. The experiment is classed as functional, cell-based. Particulars: Oocyte. In a few lines: as §1
For experiment [4], the target named is T4, GABA-A receptor; alpha-1/beta-3/gamma-2 (Homo sapiens) (UniProt P14867+P18507+P28472). The experiment is described as follows: Percent change in electrophysiological response in Xenopus oocytes expressing Alpha1-beta3-gamma2 GABA-A receptor. Particulars: Oocyte. The experiment is classed as functional, cell-based. In a few lines:
as §1

Experiment [5] addresses T3, GABA-A receptor; alpha-2/beta-3/gamma-2 (Homo sapiens). The experiment is described as follows: Percent change in electrophysiological response in Xenopus oocytes expressing Alpha2-beta3-gamma2 GABA-A receptor. The conditions noted are these: Oocyte. The experiment is classed as functional, cell-based. In a few lines: as §1
For experiment [6], the target named is T2, GABA-A receptor; alpha-3/beta-3/gamma-2 (Homo sapiens). The experiment is described as follows: Percent change in electrophysiological response in Xenopus oocytes expressing Alpha3-beta3-gamma2 GABA-A receptor. The conditions noted are these: Oocyte. The experiment is classed as functional, cell-based. In a few lines: as §1
In experiment [7] the target is T4, GABA-A receptor; alpha-1/beta-3/gamma-2 (Homo sapiens). The experiment is described as follows: Percent maximum change in electrophysiological response in Xenopus oocytes expressing alpha-1-beta-3-gamma-2 GABA-A receptor. The experiment is classed as functional, cell-based. The conditions noted are these: Oocyte. In a few lines: as §1
For experiment [8], the target named is T1, GABA-A receptor; alpha-5/beta-3/gamma-2 (Homo sapiens). The experiment is described as follows: Percent maximum change in electrophysiological response in Xenopus oocytes expressing alpha-5-beta-3-gamma-2 GABA-A receptor. The experiment is classed as functional, cell-based. Particulars: Oocyte. In a few lines:
as §1

Experiment [9] concerns Rattus norvegicus. The experiment is described as follows: Tested for cognitive performance in rats in delayed matching-to-place version of water maze test at 0.3 mg/kg i.p.; Enhanced performance. The experiment is classed as functional, organism-based. Details: dose 0.3 mg/kg.

In the case of `CCOC(=O)c1ncn2c1[C@@H]1CCCN1C(=O)c1cc(OC)ccc1-2`, the Efficacy in experiment [1] is -12%; in [2], -11%; in experiment [3], -26%; in [4], -12%; in [5], -17%; in experiment [6], -3%. Moreover, the Efficacy was -18% in experiment [7] and -21% in experiment [8].

As to `CC1(C)CC(=O)c2c(SCCO)sc(-c3nccs3)c2C1`, the outcome in [9] was Active.

The values are drawn from ChEMBL document CHEMBL1148356, “Synthesis and biological evaluation of 3-heterocyclyl-7,8,9,10-tetrahydro-(7,10-ethano)-1,2,4-triazolo[3,4-a]phthalazines and analogues as subtype-selective inverse agonists for the GABA(A)alpha5 benzodiazepine binding site” (J Med Chem, 2004).
